Assay results from ChEMBL document CHEMBL4371102, “Tricholopardins A and B, Anti-inflammatory Terpenoids from the Fruiting Bodies of Tricholoma pardinum” (J Nat Prod, 2019).
Peptide text beside a SMILES is read from it. * marks the point of attachment. Cbz = O=C(OCc1ccccc1)*

How the values were obtained:
RAW264.7 [1] = experiment: Anti-inflammatory activity against mouse RAW264.7 cells assessed as inhibition of LPS-stimulated NO production after 18 hrs by Griess reagent based assay; assay type: functional, cell-based; conditions: RAW264.7, 18 h
Summary of the method: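 RAW264.7 cells were seeded at 2 × 10^5 cells/well in RPMI 1640 with 10% FBS (37 °C, 5% CO2) and preincubated 24 h. They were then exposed 18 h to serial dilutions up to 25 μM (DMSO stock diluted in medium) with LPS 1 μg/mL. Supernatant was mixed 1:1 with Griess reagent for 5 min, and absorbance was read at 570 nm, in triplicate. MG-132 served as positive control.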

RAW264.7 [2] = experiment: Anti-inflammatory activity against mouse RAW264.7 cells assessed as inhibition of LPS-stimulated TNFalpha production preincubated for 30 mins followed by LPS addition and measured after 24 hrs by ELISA; assay type: functional, cell-based
Summary of the method: (§1)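 Cells kept at 37 °C in 5% CO2 with 10% heat-inactivated FBS and 1% penicillin: RAW264.7 in DMEM, THP-1 in RPMI 1640. Cells were pretreated 30 min with compound (2.5–20 μM, from DMSO solution) or dexamethasone (5 μM, positive control), then stimulated with LPS 1 μg/mL for 24 h. Supernatant TNF-α, IL-1β and PGE2 were measured by ELISA. Mean ± SD, n = 3; one-way ANOVA with Dunnett's T3 and two-tailed t test.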

RAW264.7 [3] = experiment: Anti-inflammatory activity against mouse RAW264.7 cells assessed as inhibition of LPS-stimulated IL-1beta production preincubated for 30 mins followed by LPS addition and measured after 24 hrs by ELISA; assay type: functional, cell-based; summary of the method: as §1
RAW264.7 [4] = experiment: Anti-inflammatory activity against mouse RAW264.7 cells assessed as inhibition of LPS-stimulated PGE2 production preincubated for 30 mins followed by LPS addition and measured after 24 hrs by ELISA; assay type: functional, cell-based; summary of the method: as §1
THP-1 [5] = experiment: Anti-inflammatory activity against human THP1 cells assessed as inhibition of LPS-stimulated TNFalpha production preincubated for 30 mins followed by LPS addition and measured after 24 hrs by ELISA; assay type: functional, cell-based; summary of the method: as §1
THP-1 [6] = experiment: Anti-inflammatory activity against human THP1 cells assessed as inhibition of LPS-stimulated IL-1beta production preincubated for 30 mins followed by LPS addition and measured after 24 hrs by ELISA; assay type: functional, cell-based; summary of the method: as §1
THP-1 [7] = experiment: Anti-inflammatory activity against human THP1 cells assessed as inhibition of LPS-stimulated PGE2 production preincubated for 30 mins followed by LPS addition and measured after 24 hrs by ELISA; assay type: functional, cell-based; summary of the method: as §1
RAW264.7 [8] = experiment: Anti-inflammatory activity against mouse RAW264.7 cells assessed as inhibition of LPS-stimulated TNFalpha production at 20 uM preincubated for 30 mins followed by LPS addition and measured after 24 hrs by ELISA relative to control; assay type: functional; summary of the method: as §1
RAW264.7 [9] = experiment: Anti-inflammatory activity against mouse RAW264.7 cells assessed as inhibition of LPS-stimulated IL-1beta production at 20 uM preincubated for 30 mins followed by LPS addition and measured after 24 hrs by ELISA relative to control; assay type: functional; summary of the method: as §1
RAW264.7 [10] = experiment: Anti-inflammatory activity against mouse RAW264.7 cells assessed as inhibition of LPS-stimulated PGE2 production at 20 uM preincubated for 30 mins followed by LPS addition and measured after 24 hrs by ELISA relative to control; assay type: functional; summary of the method: as §1
THP-1 [11] = experiment: Anti-inflammatory activity against human THP1 cells assessed as inhibition of LPS-stimulated TNFalpha production at 20 uM preincubated for 30 mins followed by LPS addition and measured after 24 hrs by ELISA relative to control; assay type: functional; summary of the method: as §1
THP-1 [12] = experiment: Anti-inflammatory activity against human THP1 cells assessed as inhibition of LPS-stimulated IL-1beta production at 20 uM preincubated for 30 mins followed by LPS addition and measured after 24 hrs by ELISA relative to control; assay type: functional; summary of the method: as §1
[13] = Cytotoxicity against mouse RAW264.7 cells assessed as cell viability up to 20 uM by MTS assay relative to control; assay type: cell-based; conditions: read-out: Activity
Summary of the method: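 RAW264.7 macrophages were grown in DMEM with 10% heat-inactivated FBS and 1% penicillin (37 °C, 5% CO2), detached with trypsin-EDTA and seeded in 96-well plates. At 80% confluence they were treated with compound at 2.5–20 μM (dissolved in DMSO). Viability was read by MTS following the kit instructions.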

Row | SMILES | IC50 (RAW264.7 [1]) | inhibition (RAW264.7 [2]) | inhibition (RAW264.7 [3]) | inhibition (RAW264.7 [4]) | inhibition (THP-1 [5]) | inhibition (THP-1 [6]) | inhibition (THP-1 [7]) | inhibition at 20 µM (RAW264.7 [8]) | inhibition at 20 µM (RAW264.7 [9]) | inhibition at 20 µM (RAW264.7 [10]) | inhibition at 20 µM (THP-1 [11]) | inhibition at 20 µM (THP-1 [12]) | viability [13]
1 | CC(C)C[C@@H](C=O)NC(=O)[C@H](CC(C)C)NC(=O)[C@H](CC(C)C)NC(=O)OCc1ccccc1 [MG-132] (Cbz-Leu-Leu-Leu-aldehyde) | 160 nM | – | – | – | – | – | – | – | – | – | – | – | –
2 | C=C1CC[C@@H](CCO)C(C)(C)[C@H]1C/C=C1/C(=O)OC[C@@H]1O | 16200 nM | – | – | – | – | – | – | – | – | – | – | – | –
3 | CC1=C(C=O)C(C)(C)[C@H](CC[C@H]2CC[C@]3(OC2)O[C@@]2(O)CC[C@]3(C)OC2(C)C)CC1 | 80 nM | Dose-dependent effect | Dose-dependent effect | Dose-dependent effect | Dose-dependent effect | Dose-dependent effect | Dose-dependent effect | 70.9% | 94.3% | 92.5% | 99.9% | 99.3% | 60%
